Experimental findings from ChEMBL document CHEMBL5715959, “Inhibition of histone methyltransferase EZH2 in Schistosoma mansoni in vitro by GSK343 reduces egg laying and decreases the expression of genes implicated in DNA replication and noncoding RNA metabolism” (2018) are described below.

Active and inactive are the calls of the source. No cut-off for these calls is given here. Where only a bound is given, the exact number is not on record here.

Experiment [1] concerns Schistosoma mansoni. Briefly: Cytotoxicity against adult Schistosoma mansoni assessed as reduction in ATP quantification at 50 uM incubated for 48 hrs by CellTiter-Glo Luminescent assay relative to control. In kind it is functional. Set-up: scale not given: the % may be the effect or the level left. The gist of the method:
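Worm pairs in supplemented RPMI (10% FBS, 37°C, 5% CO2) exposed 48 h to compound or 0.1% DMSO. ATP measured by luminescence in freshly lysed worms and expressed as % of vehicle signal; three replicate experiments, 10 pairs each, mean ± SD.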

The subject of experiment [2] is Schistosoma mansoni. Description: Antischistosomal activity against Schistosoma mansoni assessed as deterioration of tegument with blisters at 20 uM incubated for 24 hrs by scanning electron microscopy analysis. The format is functional, organism-based. The method, boiled down: (§1)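 Newly transformed schistosomula were held 16 h in M169 with 2% FBS, serotonin, hypoxanthine, hydrocortisone, triiodothyronine and antibiotics at 37°C, 5% CO2, at 2,000 per well. They were then exposed to 20 μM GSK343 or 0.1% DMSO for 24 and 48 h. Fixation was modified Karnovsky (pH 7.4) with 1% osmium post-fix, then ethanol dehydration, critical-point drying, gold coating and SEM. Lengths came from three experiments, each with 20 schistosomula.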

Experiment [3] has as its system Schistosoma mansoni. Description: Antischistosomal activity against Schistosoma mansoni assessed as down-regulated FGFR substrate 3 mRNA level in schistosomula at 20 uM incubated for 48 hrs by RT-qPCR analysis. The format is functional, organism-based. The method, boiled down:
(§2)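 Schistosomula (supplemented M169) or adult worms (supplemented RPMI) were treated 48 h with 20 μM GSK343 or 0.1% DMSO at 37°C, 5% CO2. qPCR normalizer genes were chosen from RNA-seq data as those with TPM >1 and a treated/control ratio of 0.9–1.1 that were not differentially expressed. Relative expression was calculated by comparative Ct; significance by t-test.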

The subject of experiment [4] is Schistosoma mansoni. Briefly: Antischistosomal activity against adult Schistosoma mansoni assessed as decreased H3K27me3 level at 20 uM incubated for 48 hrs by Western blotting analysis. In kind it is functional, organism-based. The method, boiled down:
(§3)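 Fifty adult worm pairs were treated 48 h with 20 μM GSK343 or vehicle in supplemented RPMI/10% FBS, then lysed in Triton buffer. Nuclear pellets were acid-extracted overnight in 0.25 M HCl at 4°C and histones were TCA-concentrated. 10 μg went on 15% SDS-PAGE and nitrocellulose, probed with anti-H3K27me3, K9ac, K27ac or K4me3, then IRDye secondaries; infrared densitometry was normalized to anti-H3. Three biological replicates; t-test.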

Experiment [5] relates to Schistosoma mansoni. Briefly: Antischistosomal activity against adult Schistosoma mansoni assessed as dead worms at 50 uM incubated for 48 hrs by inverted microscope analysis. The format is functional, organism-based. The method, boiled down: (§4)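 Paired adult worms were cultured in RPMI/10% FBS with antibiotics at 37°C, 5% CO2, with GSK343 or 0.1% DMSO. They were viewed by inverted microscope at 3, 6, 12, 24 and 48 h. Motility was scored on a 0–3 scale (3 full movement, 1.5 partial or immobile but alive, 0 dead); death meant no movement over more than 2 min. Pairing was recorded. Three experiments, each with 10 pairs; mean ± SD.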

The test system of experiment [6] is Schistosoma mansoni. Briefly: Antischistosomal activity against adult Schistosoma mansoni assessed as altered motility at 50 uM incubated for 12 hrs by inverted microscope analysis. The format is functional, organism-based. The method, boiled down: as §4
Experiment [7] has as its system Schistosoma mansoni. Description: Antischistosomal activity against adult Schistosoma mansoni assessed as decreased motility incubated for 24 hrs by inverted microscope analysis relative to control. In kind it is functional. Set-up: scale not given: the % may be the effect or the level left. The gist of the method: as §4
Experiment [8] relates to Schistosoma mansoni. Briefly: Cytotoxicity against juvenile Schistosoma mansoni assessed as decrease in viability at 50 uM incubated for 48 hrs by CellTiter-Glo Luminescent assay relative to control. The format is functional. The method, boiled down:
(§5)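 Perfused juvenile worms cultured in supplemented RPMI (10% FBS, 37°C, 5% CO2), exposed 24 or 48 h to compound or 0.1% DMSO. Total parasite ATP read by luminescence, given as % of vehicle; three replicate experiments of 10 juveniles each, mean ± SD.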

Experiment [9] relates to Schistosoma mansoni. Description: Antischistosomal activity against adult Schistosoma mansoni assessed as drastic reduction in pairing of couples at 50 uM incubated for 3 hrs by inverted microscope analysis relative to control. In kind it is functional. Set-up: scale not given: the % may be the effect or the level left. The gist of the method:
as §4

Experiment [10] deals with Schistosoma mansoni. Briefly: Cytotoxicity against juvenile Schistosoma mansoni assessed as decrease in viability at 20 to 50 uM incubated for 24 hrs by CellTiter-Glo Luminescent assay relative to control. The format is functional. The following applies: dose 20-50 µM. The method, boiled down:
as §5

Experiment [11] relates to Schistosoma mansoni. Description: Antischistosomal activity against Schistosoma mansoni assessed as death of schistosomula at 10 to 50 uM incubated for 24 to 72 hrs by propidium iodide staining based fluorescence microscope analysis. In kind it is functional, organism-based. Particulars: dose 10-50 µM, time 24-72 hrs. The gist of the method: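 Schistosomula were cultured in supplemented M169 with 10–50 μM GSK343 or 0.1% DMSO for 24, 48 and 72 h. A fresh well set was used per time point, with 2 μg/mL propidium iodide (dead) plus 0.5 μg/mL fluorescein diacetate (live) added. Parasites were read immediately by light and fluorescence microscopy; percent viable was computed against total parasites. About 3600 schistosomula per condition over four biological replicates; 70% ethanol served as positive control.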

Experiment [12] has as its system Schistosoma mansoni. Briefly: Antischistosomal activity against adult female Schistosoma mansoni assessed as rupture of blisters in dorsal region at 20 uM incubated for 24 to 48 hrs by scanning electron microscopy analysis. Particulars: time 24-48 hrs. The format is functional, organism-based. The gist of the method: (§6)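 Adult couples were taken by perfusion into supplemented RPMI, one couple per well, and adapted 2 h at 37°C, 5% CO2. They were exposed to 20 μM GSK343 or 0.1% DMSO for 24 and 48 h. Fixation used modified Karnovsky with osmium post-fix, followed by ethanol dehydration, critical-point drying, gold sputtering and scanning electron microscopy of tegument surfaces.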

The test system of experiment [13] is Schistosoma mansoni. Briefly: Cytotoxicity against Schistosoma mansoni assessed as decrease in viability at 20 uM incubated for 5 days by CellTiter-Glo Luminescent assay relative to control. Particulars: time 5 day. In kind it is functional. The gist of the method:
(§7)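 Newly transformed schistosomula pre-cultured 16 h in M169 with 2% FBS, serotonin, hypoxanthine, hydrocortisone, triiodothyronine and antibiotics at 37°C, 5% CO2, then 100–120 per well exposed up to 5 days to compound or 0.1% DMSO. ATP in intact larvae read by luminescence, expressed as % of vehicle; three replicate experiments, two-way ANOVA.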

The subject of experiment [14] is Schistosoma mansoni. Briefly: Antischistosomal activity against Schistosoma mansoni assessed as increased length of schistosomula at 20 uM incubated for 24 to 48 hrs by scanning electron microscopy analysis. The format is functional. The following applies: time 24-48 hrs. The gist of the method: as §1
Experiment [15] has as its system Schistosoma mansoni. Description: Antischistosomal activity against Schistosoma mansoni assessed as developmental changes at 20 uM incubated for 24 hrs by scanning electron microscopy analysis. In kind it is functional, organism-based. The method, boiled down: as §1
Experiment [16] relates to Schistosoma mansoni. Briefly: Antischistosomal activity against female Schistosoma mansoni assessed as down-regulated EEFB1 mRNA level at 20 uM incubated for 48 hrs by RT-qPCR analysis. The format is functional, organism-based. The method, boiled down: as §2
The subject of experiment [17] is Schistosoma mansoni. Briefly: Antischistosomal activity against adult Schistosoma mansoni assessed as increased H3K4me3 level at 20 uM incubated for 48 hrs by Western blotting analysis. The format is functional, organism-based. The method, boiled down: as §3
The subject of experiment [18] is Schistosoma mansoni. Description: Antischistosomal activity against adult male Schistosoma mansoni assessed as presence of deep chasms between the dorsal tubercles at 20 uM incubated for 48 hrs by scanning electron microscopy analysis. The format is functional, organism-based. The method, boiled down: as §6
The subject of experiment [19] is Schistosoma mansoni. Description: Antischistosomal activity against female Schistosoma mansoni assessed as down-regulated Tyrosinase 1 mRNA level at 20 uM incubated for 48 hrs by RT-qPCR analysis. The format is functional, organism-based. The method, boiled down: as §2
Experiment [20] has as its system Schistosoma mansoni. Description: Cytotoxicity against Schistosoma mansoni assessed as reduction in total ATP content at 20 uM incubated for 2 days by CellTiter-Glo Luminescent assay relative to control. Particulars: time 2 day. Set-up: scale not given: the % may be the effect or the level left. The format is functional. The gist of the method: as §7
In experiment [21] the test system is Schistosoma mansoni. Description: Antischistosomal activity against adult Schistosoma mansoni assessed as increased H3K9ac level at 20 uM incubated for 48 hrs by Western blotting analysis. The format is functional, organism-based. The gist of the method:
as §3

For the compound `CCCc1cc(C)[nH]c(=O)c1CNC(=O)c1cc(-c2ccnc(N3CCN(C)CC3)c2)cc2c1cnn2C(C)C`, the Activity in the experiment with Schistosoma mansoni [1] is less than 20%; in the experiment on Schistosoma mansoni [7], 50%; in the experiment with Schistosoma mansoni [8], 70%; in the experiment with Schistosoma mansoni [9] it was roughly 0%; in the experiment on Schistosoma mansoni [10], 20%; with Schistosoma mansoni [13] it was 70%. Also, the Activity in the experiment with Schistosoma mansoni [20] is 40%. The outcome in the experiment with Schistosoma mansoni [2], with Schistosoma mansoni [3], with Schistosoma mansoni [4], in the experiment on Schistosoma mansoni [5], with Schistosoma mansoni [6] and in the experiment with Schistosoma mansoni [11] was Active. The result in the experiment on Schistosoma mansoni [12], in the experiment with Schistosoma mansoni [16], in the experiment on Schistosoma mansoni [17], in the experiment with Schistosoma mansoni [18], in the experiment with Schistosoma mansoni [19] and in the experiment on Schistosoma mansoni [21] was Active. Moreover, the “fold change (FC)” value in the experiment on Schistosoma mansoni [14] is 1.1. In the experiment with Schistosoma mansoni [15], the result was inactive.
